# According to PubChem BioAssay:
# Values without a mark were called inactive. The source made the active and inactive calls.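 Rule for the calls, unless noted: active = viability increase at or above a cutoff of the median across tested compounds plus 3 SD (cut at about 8.5% in these data, passing the limit was not always enough); inconclusive = some gains above the cutoff, reason not given; inactive = the rest.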
# Experiment: S. cerevisiae growth inhibition in restrictive medium, OD615, pilot screen, restrictive growth control, yeast lifespan reduction project (AID 706;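 active = growth inhibition above a set limit, 3 SD over mean compound inhibition, in both replicates, cut at about 43% in these data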;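 note: modified DeaD lifespan yeast strain shifted to restrictive glucose medium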)
# Conditions: OD615, 48 h, at 10 µM, active compounds read high
# How it was run: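 Material: engineered S. cerevisiae DeaD strain / Medium: glucose-based CSMM-D restrictive medium / Compound: single dose of 10 µM compound final, 0.25% DMSO / Timing: 4 h pre-incubation, 48 h exposure at 30 °C / Technique: OD615 absorbance reading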
row,Structure (SMILES),growth inhibition
1,CCOc1ccc(N(CC(=O)Nc2ccc(C)c(C)c2)S(=O)(=O)c2c(C)noc2C)cc1,-5.67%
2,CCCn1c(OC)nc2c1c(=O)n(C)c(=O)n2C,-9.12%
3,COc1cc2[nH]c(=O)n(CCCCCC(=O)N3CCN(c4ccccn4)CC3)c(=O)c2cc1OC,-5.11%
4,CCOc1ccc(N(CC(=O)NC2CCCCC2)S(=O)(=O)c2c(C)noc2C)cc1,0.415%
5,O=C(c1ccco1)N1CCN(C(=O)c2sccc2-c2ccccc2)CC1,-9.14%
6,CCSC1=C(C#N)C(c2ccccc2OC)CC(=O)N1 (stereo not drawn),0.71%
7,CCOC(=O)Cn1nc(-c2ccc(Cl)cc2)cc1N,2.33%
8,CC(C(=O)N1CC2(C)CC1CC(C)(C)C2)N1C(=O)c2ccccc2C1=O (stereo not drawn),-0.265%
9,COc1cccc(N(C(C)=O)c2nc(C)cc(C)c2C#N)c1,9.36%
10,COc1cccc(NC(=O)c2ccco2)c1,6.41%
11,Cc1ccc(Cn2c(CN3CCOCC3)nc3c2c(=O)n(C)c(=O)n3C)cc1,-8.04%
12,CCOc1ccc(NC(=O)CSc2nccn2C)cc1,-9.37%
13,Cc1nc2ccc(Br)cn2c1NC(C)(C)C,4.22%
14,COc1ccccc1C(=O)NCCc1nc2ccccc2n1C,0.505%
15,Cn1ccnc1SCC(=O)Nc1ccc2ccccc2c1,3.36%
16,c1nc(NCC2(N3CCOCC3)CCCCC2)c2ccsc2n1,3.08%
17,Cc1noc(C(=O)Nc2ccc3c(c2)OCO3)c1Cl,6.31%
18,Cc1ccc(S(=O)(=O)N2CCOCC2)cc1C(=O)Nc1nc(-c2cccnc2)cs1,-6.87%
19,Cc1cccc(C)c1OCc1nnc(SCC(=O)Nc2ccccc2F)o1,-9.96%
20,CCN(CC)CCCN1C(=O)C(O)=C(C(=O)c2ccco2)C1c1ccc(C)o1 (stereo not drawn),14.4%

row,Structure (SMILES),growth inhibition
1,Cc1ccc(S(=O)(=O)C(C#N)c2nc3ccccc3nc2N2CCCCC2)cc1 (stereo not drawn),6.8%
2,C(/CCc1ccccc1)=N\n1cnnc1,1.89%
3,CCOCCCNC(=O)C(c1ccccc1)N(Cc1ccc2c(c1)OCO2)C(=O)CNC(C)=O (stereo not drawn),-2.68%
4,COc1ccccc1N1CCN(c2cc(=O)n(Cc3ccc(F)cc3)c(=O)[nH]2)CC1,0.535%
5,CNC(=O)C1C2C=CC3(O2)C1C(=O)N(C1CC1)C3C(=O)NCc1ccc(OC)cc1 (stereo not drawn),1.86%
6,CCCSc1nc2c(cnn2-c2ccc(C)cc2)c(=O)[nH]1,6.35%
7,Nn1c(Cc2ccccc2F)nnc1SCC(=O)N1CC(=O)Nc2ccccc21,-7.2%
8,CCc1ccc(N2CC(C(=O)OCC(=O)NC3CCS(=O)(=O)C3)CC2=O)cc1 (stereo not drawn),1.96%
9,Cc1ccccc1Cn1ccc(NC(=O)c2onc(C)c2Cl)n1,2.75%
10,O=C(CSc1ccc2nnc(-c3ccccc3)n2n1)N1CCN(c2ccccc2)CC1,8.33%
11,CC(C)C(NC(=O)c1ccc(S(=O)(=O)N2CCOCC2)cc1)c1nc2ccccc2[nH]1 (stereo not drawn),-12.6%
12,Cc1ccc(SCC(=O)NCCN2C(=O)CSC2=O)c(C)c1,-3.53%
13,N#Cc1c2n(c(=O)[nH]c1=O)CCCCC2,1.1%
14,CCN(C1CCCCC1)S(=O)(=O)c1ccc(S(=O)(=O)N2CCN(CCC#N)CC2)cc1,3.67%
15,COc1cccc2c(=O)c3c(cnn3C)n(C)c12,48.7% (active)
16,Cc1nnc(N2C(=O)C(O)=C(C(=O)c3ccco3)C2c2ccc(F)cc2)s1 (stereo not drawn),-28.6%
17,CC1(C)CC(=O)C(C=NCC2CCNCC2)=C(O)C1,-16.9%
18,CCOC(=O)C(C)Sc1nnc(Cc2cc(=O)[nH]c(=O)[nH]2)n1-c1ccc(Cl)cc1 (stereo not drawn),-11.5%
19,O=C(CS(=O)(=O)Cc1ccccc1)Nc1nc2ccccc2s1,-17.7%

# Experiment: doxorubicin toxicity protection in MRP-1 cells – H69AR cells, CellTiter-Glo, duplicate, MRP-1 activator project, pilot screen (AID 807);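 note: compound pretreatment 18-22 h then 72 h combined with doxorubicin; 0% = doxorubicin alone and 100% = vehicle without doxorubicin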
# Conditions: H69AR viability with doxorubicin, CellTiter-Glo luminescence; at 10 µM; active compounds read high
row,Structure (SMILES),viability increase [%]
1,CCOc1ccc(N(CC(=O)Nc2ccc(C)c(C)c2)S(=O)(=O)c2c(C)noc2C)cc1,-6.26
2,CCCn1c(OC)nc2c1c(=O)n(C)c(=O)n2C,0.06
3,COc1cc2[nH]c(=O)n(CCCCCC(=O)N3CCN(c4ccccn4)CC3)c(=O)c2cc1OC,-4.76
4,CCOc1ccc(N(CC(=O)NC2CCCCC2)S(=O)(=O)c2c(C)noc2C)cc1,-1.54
5,O=C(c1ccco1)N1CCN(C(=O)c2sccc2-c2ccccc2)CC1,-5.64
6,CCSC1=C(C#N)C(c2ccccc2OC)CC(=O)N1 (stereo not drawn),0.28
7,CCOC(=O)Cn1nc(-c2ccc(Cl)cc2)cc1N,0.37
8,CC(C(=O)N1CC2(C)CC1CC(C)(C)C2)N1C(=O)c2ccccc2C1=O (stereo not drawn),-3.98
9,COc1cccc(N(C(C)=O)c2nc(C)cc(C)c2C#N)c1,-0.35
10,COc1cccc(NC(=O)c2ccco2)c1,-4.31
11,Cc1ccc(Cn2c(CN3CCOCC3)nc3c2c(=O)n(C)c(=O)n3C)cc1,-4.67
12,CCOc1ccc(NC(=O)CSc2nccn2C)cc1,-1.79
13,Cc1nc2ccc(Br)cn2c1NC(C)(C)C,-2.98
14,COc1ccccc1C(=O)NCCc1nc2ccccc2n1C,0.02
15,Cn1ccnc1SCC(=O)Nc1ccc2ccccc2c1,-2.68
16,c1nc(NCC2(N3CCOCC3)CCCCC2)c2ccsc2n1,-3.33
17,Cc1noc(C(=O)Nc2ccc3c(c2)OCO3)c1Cl,-3.47
18,Cc1ccc(S(=O)(=O)N2CCOCC2)cc1C(=O)Nc1nc(-c2cccnc2)cs1,-1.69
19,Cc1cccc(C)c1OCc1nnc(SCC(=O)Nc2ccccc2F)o1,-1.03
20,CCN(CC)CCCN1C(=O)C(O)=C(C(=O)c2ccco2)C1c1ccc(C)o1 (stereo not drawn),-4.15

row,Structure (SMILES),viability increase [%]
1,Cc1ccc(S(=O)(=O)C(C#N)c2nc3ccccc3nc2N2CCCCC2)cc1 (stereo not drawn),-3.74
2,C(/CCc1ccccc1)=N\n1cnnc1,-1.24
3,CCOCCCNC(=O)C(c1ccccc1)N(Cc1ccc2c(c1)OCO2)C(=O)CNC(C)=O (stereo not drawn),-3.36
4,COc1ccccc1N1CCN(c2cc(=O)n(Cc3ccc(F)cc3)c(=O)[nH]2)CC1,-5.11
5,CNC(=O)C1C2C=CC3(O2)C1C(=O)N(C1CC1)C3C(=O)NCc1ccc(OC)cc1 (stereo not drawn),-1.49
6,CCCSc1nc2c(cnn2-c2ccc(C)cc2)c(=O)[nH]1,-8.01
7,Nn1c(Cc2ccccc2F)nnc1SCC(=O)N1CC(=O)Nc2ccccc21,-2.14
8,CCc1ccc(N2CC(C(=O)OCC(=O)NC3CCS(=O)(=O)C3)CC2=O)cc1 (stereo not drawn),1.23
9,Cc1ccccc1Cn1ccc(NC(=O)c2onc(C)c2Cl)n1,4.68
10,O=C(CSc1ccc2nnc(-c3ccccc3)n2n1)N1CCN(c2ccccc2)CC1,-3.49
11,CC(C)C(NC(=O)c1ccc(S(=O)(=O)N2CCOCC2)cc1)c1nc2ccccc2[nH]1 (stereo not drawn),-5.63
12,Cc1ccc(SCC(=O)NCCN2C(=O)CSC2=O)c(C)c1,-0.38
13,N#Cc1c2n(c(=O)[nH]c1=O)CCCCC2,1.19
14,CCN(C1CCCCC1)S(=O)(=O)c1ccc(S(=O)(=O)N2CCN(CCC#N)CC2)cc1,-3.47
15,COc1cccc2c(=O)c3c(cnn3C)n(C)c12,-5.44
16,Cc1nnc(N2C(=O)C(O)=C(C(=O)c3ccco3)C2c2ccc(F)cc2)s1 (stereo not drawn),-1.63
17,CC1(C)CC(=O)C(C=NCC2CCNCC2)=C(O)C1,-1.11
18,CCOC(=O)C(C)Sc1nnc(Cc2cc(=O)[nH]c(=O)[nH]2)n1-c1ccc(Cl)cc1 (stereo not drawn),0.97
19,O=C(CS(=O)(=O)Cc1ccccc1)Nc1nc2ccccc2s1,-0.52
